ROMK mod: modulators of human ROMK potassium channel. P48048. Tet-inducible ROMK, thallium flux fluorescence; actives lie on both sides. B-score at 10 µM. 2% of 130,000 active. AID 1918;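 active means signal ratio slope over the read window, or its plate-corrected B-score, at least 3 SD from the plate mean, either direction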;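 further: B-score of the F/F0 ratio slope over 7 to 12 s after thallium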
PKD1 kinase inh: PKD1 (human) kinase inhibition | Q15139 | PKD1 kinase fluorescence polarization assay | inhibition, % (concentration not given with the values) | 0.056% of 200,000 active; in the data active means inhibition above about 50%
Target sequence (Q15139 whole entry, looked up): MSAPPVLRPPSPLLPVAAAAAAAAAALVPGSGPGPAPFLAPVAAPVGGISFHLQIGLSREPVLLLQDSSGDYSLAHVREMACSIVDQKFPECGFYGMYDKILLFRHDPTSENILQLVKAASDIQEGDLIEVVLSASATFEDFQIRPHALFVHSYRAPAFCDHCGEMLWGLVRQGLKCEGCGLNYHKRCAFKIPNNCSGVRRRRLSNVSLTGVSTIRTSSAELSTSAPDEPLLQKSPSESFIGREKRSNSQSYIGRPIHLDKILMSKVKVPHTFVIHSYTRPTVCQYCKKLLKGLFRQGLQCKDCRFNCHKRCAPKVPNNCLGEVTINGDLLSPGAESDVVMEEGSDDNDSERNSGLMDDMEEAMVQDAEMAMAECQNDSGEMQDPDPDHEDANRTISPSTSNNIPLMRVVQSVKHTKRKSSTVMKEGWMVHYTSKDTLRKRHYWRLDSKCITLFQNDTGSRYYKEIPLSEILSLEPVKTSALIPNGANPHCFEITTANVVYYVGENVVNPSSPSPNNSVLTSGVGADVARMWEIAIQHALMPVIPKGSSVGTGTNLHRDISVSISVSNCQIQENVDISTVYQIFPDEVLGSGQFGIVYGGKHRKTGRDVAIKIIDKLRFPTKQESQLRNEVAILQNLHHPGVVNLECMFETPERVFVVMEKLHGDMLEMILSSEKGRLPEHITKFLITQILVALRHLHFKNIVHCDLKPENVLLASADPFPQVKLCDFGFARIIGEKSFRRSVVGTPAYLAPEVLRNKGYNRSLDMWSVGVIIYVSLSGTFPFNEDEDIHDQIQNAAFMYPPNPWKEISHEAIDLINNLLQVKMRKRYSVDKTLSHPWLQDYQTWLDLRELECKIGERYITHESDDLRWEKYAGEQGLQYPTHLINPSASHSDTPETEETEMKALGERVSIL
Cl transport mod: modulators of human KCC2 chloride dependent transport; Q9H2X9; KCC2 cells, thallium flux FluoZin-2 fluorescence; B-score of Tl+ flux slope (higher = more flux/activation; lower = inhibition) at 10 µM; 2.2% of 190,000 active; AID 1456;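 active means thallium flux slope and its plate-corrected score both differing from the plate sample mean at a set confidence after two filtering rounds, in either direction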;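 further: slope of fluorescence scaled to starting intensity during 10 to 20 s after thallium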
Rad51 HR inh: blocks human Rad51 in homologous recombination; hRad51 DNA strand exchange, fluorescence dequenching; inhibition, % at 10 µM; 0.085% of 200,000 active; AID 1385;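 active means inhibition above 40% at the single screening dose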
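Test system: preformed human Rad51 ssDNA filaments. Compound dosing: single dose, 10 µM final compound. Incubation: filaments 15 min 37 °C, then compound 30 min. Technique: FRET fluorescence dequenching, excitation 485 nm, emission 520 nm. Read-out basis: percent inhibition from fluorescence, normalised to plate control and blank means. Benchmarks: plate controls and plate blanks.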
ROMK retest: retested hit modulating human ROMK potassium channel; 54% of 3,000 active; normalized thallium flux (F/F0 slope) at 10 µM; AID 1917; ROMK thallium flux, fluorescence ratio; active compounds read low; shares compounds with ROMK mod;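 active means Flux at 10 µM at least 3 SD below or above vehicle control mean in one or both replicates; inconclusive means no clear call, values can overlap the other calls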
Each line names hits and unclear results; the compound was inactive in the other large screens (follow-up assays come after a bar, where shown). The list is not random: actives were taken first. Their share in the collection is about 3%.

CCCCOC(=O)Cn1c(=O)c2c(nc3n2CCCCN3c2ccc(C)cc2)n(C)c1=O	none (no result: ROMK mod) | ROMK retest 0.061
O=C1c2ccccc2NC(c2ccc(-c3cccc([N+](=O)[O-])c3)o2)N1O (stereo not given)	ROMK mod -3.6 (no result: Rad51 HR inh) | ROMK retest 0.061
COc1ccc(-c2nc(-c3ccc(NC(=O)c4ccncc4)cc3)no2)cc1OC	none (no result: ROMK mod) | ROMK retest inactive
N#C/C(=C\c1ccccc1Cl)C(=O)NC(=O)Oc1ccccc1	ROMK mod -4.29 | ROMK retest 0.0461
CC1=CC(C)(C)N=C(Nc2nc(C)c3cc(C)cc(C)c3n2)N1	ROMK mod -3.94 | ROMK retest 0.0489
COC(=O)CSC1=C(C#N)C(c2ccc(C)o2)CC(=O)N1 (stereo not given)	ROMK mod 2.7 | ROMK retest inactive
CS(=O)(=O)N1CCN(c2ccccc2NC(=S)NC(=O)c2cccs2)CC1	none
N=C1/C(=C\c2ccc(SCc3ccccc3)o2)C(=O)N=C2SC=NN12	none
CCCCC(CC)CNC(=O)CCS(=O)(=O)c1cccc2nonc12 (stereo not given)	none (no result: ROMK mod, Rad51 HR inh) | ROMK retest inconclusive
Oc1c(Br)cc(Br)cc1C=NCc1ccc(F)cc1	ROMK mod 3.3 | ROMK retest 0.12
CN(CCC#N)C(=S)Nc1ccc(S(=O)(=O)N2CCOCC2)cc1	none
Nc1nn(-c2ccccc2Cl)cc1-c1nn[nH]n1	none (no result: ROMK mod, PKD1 kinase inh)
COc1ccc(NC(=O)Cc2ccc(Cl)c(Cl)c2)cn1	none
O=C(O)c1ccccc1Sc1ncnc2sc3c(c12)CCC3	none
CC(=O)Nc1nnc(CCN2CCCCC2)s1	none (no result: ROMK mod)
COc1ccc2c(c1OC)C(=O)OC2Nc1nc(-c2cccc([N+](=O)[O-])c2)cs1 (stereo not given)	none (no result: PKD1 kinase inh)
O=[N+]([O-])c1ccc(Sc2n[nH]c(-c3ccc(Cl)cc3Cl)n2)nc1	none (no result: ROMK mod, Cl transport mod) | ROMK retest 0.06
Cc1ccc(C(=O)N/C(=C\c2ccc(-c3ccc(Br)cc3)o2)C(=O)NCCCN(C)C)cc1	ROMK mod -3.69 | ROMK retest 0.0478
COc1ccc(/C=N/NC(=O)c2cccc(O)c2)cc1Cn1nc(C)c([N+](=O)[O-])c1C	none (no result: Rad51 HR inh)
O=C(NCc1cccs1)C1CCN(c2ccc(S(=O)(=O)N3CCOCC3)cc2Cl)CC1	ROMK mod 2.9 (no result: Cl transport mod) | ROMK retest inactive
Clc1ccc(-c2csc3ncnc(Cl)c23)cc1	none (no result: ROMK mod)
CC1CCCCN1S(=O)(=O)c1ccc(S(=O)(=O)NCCc2ccncc2)cc1 (stereo not given)	none
O=C(CN1C(=O)c2ccccc2C1=O)Nc1ccc(S(=O)(=O)N2CCOCC2)cc1	none
O=C(N/N=C1\C(=O)c2cccc3cccc1c23)c1ccc(O)cc1	none (no result: Rad51 HR inh)
O=C(O)c1cc(N2C(=O)C3CC=CCC3C2=O)ccc1NCc1cccnc1 (stereo not given)	ROMK mod 2.6 (no result: Rad51 HR inh) | ROMK retest inactive
O=C(CN1CCN(C(c2ccccc2)c2ccccc2)CC1)N1CCN(c2ccccc2)CC1	ROMK mod -3.66 (no result: PKD1 kinase inh) | ROMK retest 0.0627
O=[N+]([O-])c1cccc(P(=O)(O)c2cccc([N+](=O)[O-])c2)c1	none (no result: PKD1 kinase inh)
Cc1cccn2c(=O)c3cc(C(=O)NCCN4CCOCC4)c(=N)n(CCc4ccccc4)c3nc12	ROMK mod -2.84 (no result: Cl transport mod, Rad51 HR inh) | ROMK retest 0.0625
COc1ccc(C(=O)/C=C/c2cn(CC(O)CN3CCN(C)CC3)c3ccccc23)cc1OC (stereo not given)	none (no result: ROMK mod, PKD1 kinase inh) | ROMK retest 0.0594
CSc1nc(Cl)cc(Nc2ccc(O)cc2)n1	none
N#C/C(=C(/O)C(Cl)(Cl)Cl)c1nc2ccccc2[nH]1	ROMK mod -4.9 (no result: PKD1 kinase inh) | ROMK retest 0.045
CCOC(=O)c1ccccc1NC(=S)N1CC(C)CC(C)C1 (stereo not given)	none (no result: ROMK mod) | ROMK retest 0.064
COc1ccccc1NC(=O)C1CCCN(c2nc(C)cc(C)n2)C1 (stereo not given)	none
CCn1c(=O)n(CC)c2cc(S(=O)(=O)N3CCc4ccccc43)ccc21	none (no result: ROMK mod) | ROMK retest inconclusive
CCN1CCN(C(=O)c2ccc3c(=O)n(CCC4=CCCCC4)c(=O)[nH]c3c2)CC1	none (no result: ROMK mod)
COC(=O)CSc1nnc(SCc2ccc(Cl)cc2)s1	none
O=C(COC(=O)CNC(=O)c1ccc(Br)o1)Nc1ccccc1OC(F)F	none
CCOc1ccc(NC(=O)CNC(=O)c2cccs2)cc1	none
CCn1cc(CNCc2cn(C)nc2-c2ccc(C3CCCCC3)cc2)cn1	none (no result: Rad51 HR inh)
Cc1ccc(C)c(N2CCN(S(=O)(=O)c3ccc4[nH]c(=O)c(=O)[nH]c4c3)CC2)c1	ROMK mod 3.86 | ROMK retest inconclusive
O=C(O)CCN1C(=O)CC(N2C(=O)/C(=C/c3ccc(Cl)cc3)SC2=S)C1=O (stereo not given)	ROMK mod -2 | ROMK retest 0.044
CSc1sc(C(=O)O)c2c1C(=O)CC(C)(C)C2	none (no result: ROMK mod, PKD1 kinase inh, Cl transport mod)
Fc1ccc(-n2cc(-c3ccccc3)c3c(N4CCOCC4)ncnc32)cc1	none
O=C(c1ccc(OC2CCN(Cc3ccccn3)CC2)cc1)N1CCCCO1	none (no result: Rad51 HR inh)
O=C1c2cccnc2C(Nc2ccc(Br)cc2Br)N1Cc1cccs1 (stereo not given)	none
CCOC(=O)Cn1cc(/C=C/[N+](=O)[O-])c2ccccc21	ROMK mod -3.5 | ROMK retest 0.036
Nc1nc(NCc2ccco2)nc(N2CCCCCC2)c1[N+](=O)[O-]	none (no result: ROMK mod) | ROMK retest 0.0622
C=CCn1c(SCC(N)=O)nnc1-c1cccc(Br)c1	none (no result: ROMK mod) | ROMK retest inactive
O=c1[nH]c(C2CCCN(S(=O)(=O)c3ccccc3)C2)nc2c1nnn2Cc1ccccc1 (stereo not given)	none
O=C(/C=C/c1cn(CC(O)CN2CCCCC2)c2ccccc12)c1ccccc1 (stereo not given)	none (no result: ROMK mod, PKD1 kinase inh) | ROMK retest 0.057
O=C(Nc1ccc(OCC(=O)N2CCC(Cc3ccccc3)CC2)cc1)c1ccco1	ROMK mod -3.13 | ROMK retest 0.0665
CCCCCc1ccc(-c2ccc(=O)[nH]n2)cc1	none (no result: Cl transport mod, Rad51 HR inh) | ROMK retest inactive
O=C(NCCc1ccccc1)c1ccc(NCC2CCCO2)c([N+](=O)[O-])c1 (stereo not given)	none
Cc1ccccc1OC1=NS(=O)(=O)c2ccccc21	ROMK mod -2.57 | ROMK retest 0.0643
Brc1ccc(NC2=Nc3ccccc3CC2)cc1	none (no result: ROMK mod) | ROMK retest inactive
CC(=O)N1C(=O)C(=C2C=C(C)OC(C)=C2)c2ccccc21	none (no result: ROMK mod) | ROMK retest 0.0624
OCCCc1nc2ccccc2n1CCOc1ccccc1	ROMK mod -2.89 | ROMK retest 0.0672
COc1ccc2[nH]c(CN3CCN(C(C)C)C(CCO)C3)c(C)c2c1 (stereo not given)	ROMK mod -7.8 | ROMK retest inactive
CCOc1ccc(/C=C/[N+](=O)[O-])c2ccccc12	ROMK mod -3.8 | ROMK retest 0.043
COc1ccc(OCCOCCOc2ccc(C)cc2[N+](=O)[O-])cc1	none
CC(C)c1cc(N2CCC(=O)NC2=O)cc(C(=O)O)c1O	none
Cc1cc(C(=O)Cn2c(CO)nc3ccccc32)c(C)n1C	none (no result: ROMK mod, PKD1 kinase inh)
O/N=C/c1cc(Br)cc(Br)c1OCc1ccccc1	none

From PubChem BioAssay
